For ten compounds, inhibition results are on record in ChEMBL document CHEMBL1165965, “Synthesis and structure-activity relationships of 1,2,3,4-tetrahydropyrido[2,3-b]pyrazines as potent and selective inhibitors of the anaplastic lymphoma kinase” (Bioorg Med Chem, 2010).

Structures are written as SMILES.

For experiment [1], the target named is Tyrosine-protein kinase Blk (Homo sapiens) (UniProt P51451). The experiment is described as follows: Inhibition of BLK at 1 uM. An outline of the steps:
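Ambit KINOMEscan screen at a single concentration across a 250–400 kinase panel, recorded as percent inhibition. Selectivity was expressed as S(90), the fraction of kinases inhibited >90%.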

Experiment [2] deals with Ribosomal protein S6 kinase alpha-1 (Homo sapiens) (UniProt Q15418). The experiment is described as follows: Inhibition of RPS6KA1 N-terminal domain1 at 1 uM.
Chain of Ribosomal protein S6 kinase alpha-1 (Homo sapiens) (Q15418 whole entry, the tested form may be a part): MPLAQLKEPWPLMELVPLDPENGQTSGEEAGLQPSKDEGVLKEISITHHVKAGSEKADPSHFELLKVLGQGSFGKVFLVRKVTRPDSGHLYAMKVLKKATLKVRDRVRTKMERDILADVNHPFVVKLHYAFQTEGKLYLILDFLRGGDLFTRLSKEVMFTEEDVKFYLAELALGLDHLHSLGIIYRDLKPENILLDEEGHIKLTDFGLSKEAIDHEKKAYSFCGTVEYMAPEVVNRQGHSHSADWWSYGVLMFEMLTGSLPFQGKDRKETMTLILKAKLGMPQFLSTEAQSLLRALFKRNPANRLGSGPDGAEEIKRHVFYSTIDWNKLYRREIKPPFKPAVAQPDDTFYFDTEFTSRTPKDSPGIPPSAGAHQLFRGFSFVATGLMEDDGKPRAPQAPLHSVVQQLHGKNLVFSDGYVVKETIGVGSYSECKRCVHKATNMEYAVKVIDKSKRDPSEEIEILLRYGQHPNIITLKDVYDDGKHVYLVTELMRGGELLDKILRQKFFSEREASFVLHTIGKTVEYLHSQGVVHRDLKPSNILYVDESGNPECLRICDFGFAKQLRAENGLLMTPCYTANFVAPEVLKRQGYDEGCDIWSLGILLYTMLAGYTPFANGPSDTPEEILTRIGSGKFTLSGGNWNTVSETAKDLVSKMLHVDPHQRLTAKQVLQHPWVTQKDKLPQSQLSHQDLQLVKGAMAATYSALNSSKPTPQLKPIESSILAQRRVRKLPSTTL
The subject of experiment [3] is T1, Receptor-type tyrosine-protein kinase FLT3 (Homo sapiens), P36888 [D835H].
T1 sequence (whole entry): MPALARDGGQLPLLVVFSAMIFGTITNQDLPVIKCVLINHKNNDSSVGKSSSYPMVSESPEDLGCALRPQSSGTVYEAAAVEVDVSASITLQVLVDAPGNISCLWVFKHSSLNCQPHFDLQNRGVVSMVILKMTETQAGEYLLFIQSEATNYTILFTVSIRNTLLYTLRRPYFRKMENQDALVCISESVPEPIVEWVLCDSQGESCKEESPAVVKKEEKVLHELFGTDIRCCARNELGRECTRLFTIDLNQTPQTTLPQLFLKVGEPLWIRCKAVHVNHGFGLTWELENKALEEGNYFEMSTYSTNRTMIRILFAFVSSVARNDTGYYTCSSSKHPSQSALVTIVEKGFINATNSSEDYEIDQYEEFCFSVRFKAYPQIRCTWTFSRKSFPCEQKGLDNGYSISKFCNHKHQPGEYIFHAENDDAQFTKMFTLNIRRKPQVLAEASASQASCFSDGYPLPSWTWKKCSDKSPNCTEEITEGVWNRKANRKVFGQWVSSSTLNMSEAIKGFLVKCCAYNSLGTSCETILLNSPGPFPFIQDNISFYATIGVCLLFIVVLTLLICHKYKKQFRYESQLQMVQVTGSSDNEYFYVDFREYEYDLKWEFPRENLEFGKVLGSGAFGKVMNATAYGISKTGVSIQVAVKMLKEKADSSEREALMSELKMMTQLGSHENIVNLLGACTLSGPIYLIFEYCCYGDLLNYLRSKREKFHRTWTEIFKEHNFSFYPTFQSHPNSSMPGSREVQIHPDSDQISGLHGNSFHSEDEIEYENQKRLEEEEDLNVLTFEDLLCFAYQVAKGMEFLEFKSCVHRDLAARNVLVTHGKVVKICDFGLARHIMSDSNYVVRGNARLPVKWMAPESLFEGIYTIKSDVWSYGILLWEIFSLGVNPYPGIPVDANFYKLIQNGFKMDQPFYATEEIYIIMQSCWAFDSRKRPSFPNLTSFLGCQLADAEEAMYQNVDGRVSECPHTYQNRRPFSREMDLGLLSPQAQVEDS
The experiment is described as follows: Inhibition of FLT3 D835H mutant at 1 uM. The method, boiled down: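 Single-concentration screen on the Ambit KINOMEscan platform, run against a panel of 250–400 kinases. Per-kinase inhibition was also summarized as S(90), the fraction of kinases inhibited by more than 90%.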

Experiment [4] concerns Epidermal growth factor receptor (Homo sapiens), P00533 [G719S]. Briefly: Inhibition of EGFR G719S mutant at 1 uM. In kind it is protein assay. An outline of the steps: (§1)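 Single-concentration screen using Ambit Bioscience KINOMEscan technology across a panel of 250–400 kinases. Per-kinase inhibition from this screen was summarized as S(90), the fraction of kinases inhibited by more than 90%.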
Chain of Epidermal growth factor receptor (Homo sapiens), P00533 [G719S] (P00533 whole entry G719S): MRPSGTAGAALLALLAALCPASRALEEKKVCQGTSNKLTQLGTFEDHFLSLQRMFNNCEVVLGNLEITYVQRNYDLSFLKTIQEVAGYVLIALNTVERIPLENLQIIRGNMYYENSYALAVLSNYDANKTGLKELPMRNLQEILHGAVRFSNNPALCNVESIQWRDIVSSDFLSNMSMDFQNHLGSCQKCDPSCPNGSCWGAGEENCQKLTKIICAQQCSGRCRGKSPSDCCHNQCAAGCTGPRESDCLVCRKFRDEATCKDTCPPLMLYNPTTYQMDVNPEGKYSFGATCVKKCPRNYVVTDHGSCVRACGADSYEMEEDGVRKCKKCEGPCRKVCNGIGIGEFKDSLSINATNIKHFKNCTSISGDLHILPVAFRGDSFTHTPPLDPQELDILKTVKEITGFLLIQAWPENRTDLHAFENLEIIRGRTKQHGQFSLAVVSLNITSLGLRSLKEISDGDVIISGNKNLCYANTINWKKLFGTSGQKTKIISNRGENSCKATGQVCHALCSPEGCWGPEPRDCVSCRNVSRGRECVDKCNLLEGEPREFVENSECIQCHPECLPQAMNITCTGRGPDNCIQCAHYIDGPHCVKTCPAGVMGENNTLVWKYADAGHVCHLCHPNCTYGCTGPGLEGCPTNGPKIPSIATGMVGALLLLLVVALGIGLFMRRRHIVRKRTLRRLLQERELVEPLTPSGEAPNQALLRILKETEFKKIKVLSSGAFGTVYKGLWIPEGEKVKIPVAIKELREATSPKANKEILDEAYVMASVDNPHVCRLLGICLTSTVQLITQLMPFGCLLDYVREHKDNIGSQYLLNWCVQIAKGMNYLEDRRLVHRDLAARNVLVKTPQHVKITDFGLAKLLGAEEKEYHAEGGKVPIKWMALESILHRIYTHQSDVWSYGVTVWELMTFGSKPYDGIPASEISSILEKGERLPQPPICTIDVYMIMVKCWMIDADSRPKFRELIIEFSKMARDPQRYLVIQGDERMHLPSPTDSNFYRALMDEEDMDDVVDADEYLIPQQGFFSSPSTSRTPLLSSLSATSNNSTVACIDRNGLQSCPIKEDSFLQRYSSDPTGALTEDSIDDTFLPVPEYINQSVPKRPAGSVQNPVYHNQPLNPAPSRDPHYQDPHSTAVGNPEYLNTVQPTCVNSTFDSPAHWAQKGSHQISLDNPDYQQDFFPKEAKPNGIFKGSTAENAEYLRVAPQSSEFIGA

Experiment [5] has as its target Serine/threonine-protein kinase PAK 1 (Homo sapiens) (UniProt Q13153). Briefly: Inhibition of PAK1 at 1 uM.
In experiment [6] the target is Casein kinase I isoform gamma-2 (Homo sapiens) (UniProt P78368). The experiment is described as follows: Inhibition of CSNK1G2 at 1 uM. An outline of the steps: as §1
Chain of Casein kinase I isoform gamma-2 (Homo sapiens) (P78368 whole entry, looked up, canonical isoform): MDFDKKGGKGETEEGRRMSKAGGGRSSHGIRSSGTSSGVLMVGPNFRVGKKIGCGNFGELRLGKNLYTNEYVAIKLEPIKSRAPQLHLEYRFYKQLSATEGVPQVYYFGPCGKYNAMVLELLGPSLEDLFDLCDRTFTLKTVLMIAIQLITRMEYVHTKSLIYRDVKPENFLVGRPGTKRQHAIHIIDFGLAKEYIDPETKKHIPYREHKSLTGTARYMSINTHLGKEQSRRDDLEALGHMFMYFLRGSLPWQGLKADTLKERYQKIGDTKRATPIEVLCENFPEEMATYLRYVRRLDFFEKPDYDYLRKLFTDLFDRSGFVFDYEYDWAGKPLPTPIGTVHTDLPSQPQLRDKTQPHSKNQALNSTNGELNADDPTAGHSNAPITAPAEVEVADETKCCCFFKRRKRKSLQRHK
Experiment [7] concerns the target T2, Serine/threonine-protein kinase LATS1 (Homo sapiens) (UniProt O95835).
T2 sequence (whole entry): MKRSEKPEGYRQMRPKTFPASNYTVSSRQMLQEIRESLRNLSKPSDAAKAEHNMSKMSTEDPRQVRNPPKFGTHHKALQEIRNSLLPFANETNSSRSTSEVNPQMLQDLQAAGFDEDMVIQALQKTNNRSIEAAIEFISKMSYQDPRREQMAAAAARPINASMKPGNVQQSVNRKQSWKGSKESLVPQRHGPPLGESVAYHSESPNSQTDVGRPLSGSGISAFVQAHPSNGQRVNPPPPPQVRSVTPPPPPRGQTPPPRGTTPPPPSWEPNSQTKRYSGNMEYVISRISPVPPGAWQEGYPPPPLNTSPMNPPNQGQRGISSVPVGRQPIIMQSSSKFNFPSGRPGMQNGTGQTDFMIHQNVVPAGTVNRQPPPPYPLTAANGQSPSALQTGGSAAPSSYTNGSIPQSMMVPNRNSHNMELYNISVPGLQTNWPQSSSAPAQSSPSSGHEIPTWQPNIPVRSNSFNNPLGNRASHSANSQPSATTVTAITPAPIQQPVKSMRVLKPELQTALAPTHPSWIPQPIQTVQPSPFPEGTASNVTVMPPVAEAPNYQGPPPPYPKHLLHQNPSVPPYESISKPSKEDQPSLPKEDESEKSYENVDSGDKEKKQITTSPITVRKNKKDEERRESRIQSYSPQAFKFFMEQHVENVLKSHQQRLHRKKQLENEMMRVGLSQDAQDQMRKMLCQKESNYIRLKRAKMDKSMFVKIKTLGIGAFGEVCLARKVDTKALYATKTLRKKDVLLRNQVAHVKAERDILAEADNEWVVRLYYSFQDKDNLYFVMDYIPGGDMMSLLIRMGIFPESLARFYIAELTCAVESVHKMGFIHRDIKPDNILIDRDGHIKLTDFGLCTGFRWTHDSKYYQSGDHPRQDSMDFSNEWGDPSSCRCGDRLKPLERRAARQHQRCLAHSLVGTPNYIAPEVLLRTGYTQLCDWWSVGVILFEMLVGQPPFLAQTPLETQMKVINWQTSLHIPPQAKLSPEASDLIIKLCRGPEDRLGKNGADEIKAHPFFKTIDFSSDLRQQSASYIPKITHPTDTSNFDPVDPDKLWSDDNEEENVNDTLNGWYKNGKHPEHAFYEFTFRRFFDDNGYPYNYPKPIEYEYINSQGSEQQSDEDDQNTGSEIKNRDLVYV
Briefly: Inhibition of LATS1 at 1 uM.

Experiment [8] addresses Receptor tyrosine-protein kinase erbB-3 (Homo sapiens) (UniProt P21860). The experiment is described as follows: Inhibition of ERBB3 at 1 uM.

Chain of Tyrosine-protein kinase Blk (Homo sapiens) (P51451 2-505 limits assumed): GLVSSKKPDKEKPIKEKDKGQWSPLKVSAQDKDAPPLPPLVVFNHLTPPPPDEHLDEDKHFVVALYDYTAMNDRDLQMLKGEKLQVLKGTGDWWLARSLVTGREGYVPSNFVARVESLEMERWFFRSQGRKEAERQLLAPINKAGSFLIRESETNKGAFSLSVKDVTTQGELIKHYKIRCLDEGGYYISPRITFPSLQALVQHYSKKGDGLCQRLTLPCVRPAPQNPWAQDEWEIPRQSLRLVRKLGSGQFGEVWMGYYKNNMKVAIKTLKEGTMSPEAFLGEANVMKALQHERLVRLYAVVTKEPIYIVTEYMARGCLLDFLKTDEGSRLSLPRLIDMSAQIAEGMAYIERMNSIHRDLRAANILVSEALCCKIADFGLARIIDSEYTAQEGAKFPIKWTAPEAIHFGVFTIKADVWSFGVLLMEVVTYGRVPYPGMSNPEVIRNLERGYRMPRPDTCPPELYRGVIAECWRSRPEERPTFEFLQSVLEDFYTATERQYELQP
Chain of Serine/threonine-protein kinase PAK 1 (Homo sapiens) (Q13153 whole entry, canonical isoform): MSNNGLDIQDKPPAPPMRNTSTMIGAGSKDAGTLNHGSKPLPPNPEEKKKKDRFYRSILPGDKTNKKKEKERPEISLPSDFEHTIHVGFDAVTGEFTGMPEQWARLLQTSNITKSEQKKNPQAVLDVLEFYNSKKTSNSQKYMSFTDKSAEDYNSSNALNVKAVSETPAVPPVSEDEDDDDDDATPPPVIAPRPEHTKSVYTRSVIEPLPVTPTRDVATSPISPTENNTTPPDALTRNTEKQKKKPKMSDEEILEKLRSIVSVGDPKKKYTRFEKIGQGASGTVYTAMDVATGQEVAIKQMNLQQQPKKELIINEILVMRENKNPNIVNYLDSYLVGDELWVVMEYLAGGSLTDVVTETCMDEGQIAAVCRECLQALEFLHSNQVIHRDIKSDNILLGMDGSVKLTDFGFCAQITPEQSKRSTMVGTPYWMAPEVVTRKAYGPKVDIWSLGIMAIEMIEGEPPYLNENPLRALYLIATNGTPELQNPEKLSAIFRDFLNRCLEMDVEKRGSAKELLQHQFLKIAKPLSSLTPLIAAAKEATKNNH
Chain of Receptor tyrosine-protein kinase erbB-3 (Homo sapiens) (P21860 whole entry): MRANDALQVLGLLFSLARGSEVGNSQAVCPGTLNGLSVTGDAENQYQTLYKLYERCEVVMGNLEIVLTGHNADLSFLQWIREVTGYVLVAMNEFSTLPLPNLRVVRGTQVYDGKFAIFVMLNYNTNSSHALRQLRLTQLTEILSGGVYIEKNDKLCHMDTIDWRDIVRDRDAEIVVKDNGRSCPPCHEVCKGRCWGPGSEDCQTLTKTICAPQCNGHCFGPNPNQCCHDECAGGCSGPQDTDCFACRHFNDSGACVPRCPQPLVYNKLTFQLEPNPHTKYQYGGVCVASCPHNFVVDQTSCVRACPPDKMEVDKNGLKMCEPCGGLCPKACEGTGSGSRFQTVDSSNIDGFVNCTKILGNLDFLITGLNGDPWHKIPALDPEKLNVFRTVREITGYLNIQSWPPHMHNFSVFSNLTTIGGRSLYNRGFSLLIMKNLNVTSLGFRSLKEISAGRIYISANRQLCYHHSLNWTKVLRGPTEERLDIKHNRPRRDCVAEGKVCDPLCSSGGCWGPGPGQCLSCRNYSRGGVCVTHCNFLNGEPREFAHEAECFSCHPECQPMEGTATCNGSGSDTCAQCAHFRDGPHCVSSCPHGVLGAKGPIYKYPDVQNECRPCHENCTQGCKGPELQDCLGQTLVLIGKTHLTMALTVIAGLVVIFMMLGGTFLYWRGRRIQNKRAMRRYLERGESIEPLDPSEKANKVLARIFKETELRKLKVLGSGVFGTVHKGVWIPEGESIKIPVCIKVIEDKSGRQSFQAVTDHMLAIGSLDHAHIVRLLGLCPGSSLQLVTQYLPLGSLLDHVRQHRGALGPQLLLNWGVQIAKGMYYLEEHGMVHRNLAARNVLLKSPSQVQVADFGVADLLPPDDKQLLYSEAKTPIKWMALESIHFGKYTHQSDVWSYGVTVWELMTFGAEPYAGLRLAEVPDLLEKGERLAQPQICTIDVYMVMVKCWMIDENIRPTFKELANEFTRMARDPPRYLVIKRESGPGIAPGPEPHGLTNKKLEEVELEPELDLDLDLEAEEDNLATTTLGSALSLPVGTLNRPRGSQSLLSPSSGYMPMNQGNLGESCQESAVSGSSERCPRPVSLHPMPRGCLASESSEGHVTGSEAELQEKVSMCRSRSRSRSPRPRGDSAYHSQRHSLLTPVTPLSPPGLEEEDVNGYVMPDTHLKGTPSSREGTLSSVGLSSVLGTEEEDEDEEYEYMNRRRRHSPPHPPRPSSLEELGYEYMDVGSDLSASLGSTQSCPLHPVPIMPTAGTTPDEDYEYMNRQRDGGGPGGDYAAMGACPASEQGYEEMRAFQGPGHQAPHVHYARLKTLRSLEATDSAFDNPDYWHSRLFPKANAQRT

With `O=C(c1ccc(-c2cnc3c(c2)N(Cc2cc(Cl)ccc2C(F)(F)F)CCN3)cc1)N1CCCCC1`, the inhibition in experiment [1], in experiment [2], in experiment [3], in experiment [4], in experiment [5] and in experiment [6] was below 50% each time.
In the case of `CN1CCN(c2ccc(-c3cnc4c(c3)N(Cc3c(F)ccc(F)c3Cl)CCN4)cn2)CC1`, the inhibition in experiment [1] is below 50%; in experiment [2], below 50%; in experiment [7], below 50%; in experiment [3], 73%; in experiment [4] it was below 50%; in experiment [5] it was below 50%. Further, the inhibition in experiment [6] and in experiment [8] was below 50% each time.
Turning to `COC1CCN(C(=O)c2ccc(-c3cnc4c(c3)N(Cc3cc(Cl)ccc3C(F)(F)F)CCN4)cc2)CC1`, the inhibition was below 50% in experiment [1]; below 50% in experiment [2]; 77.2% in experiment [3]; below 50% in experiment [4]; below 50% in experiment [5]; below 50% in experiment [6].
`O=C(O)c1ccc(-c2cnc3c(c2)N(Cc2cc(Cl)ccc2C(F)(F)F)CCN3)cc1`: the inhibition in experiment [1], in experiment [2], in experiment [3], in experiment [4], in experiment [5] and in experiment [6] was below 50% each time.
As to `FC(F)(F)c1ccc(Cl)cc1CN1CCNc2ncc(-c3ccnc(N4CCNCC4)c3)cc21`, the inhibition is below 50% in experiment [1]; below 50% in experiment [2]; below 50% in experiment [7]; 93% in experiment [3]; below 50% in experiment [4]; below 50% in experiment [5]. The inhibition in experiment [6] and in experiment [8] was below 50% throughout.
As for `CN1CCN(c2ccc(-c3cnc4c(c3)N(Cc3cc(Cl)ccc3Cl)CCN4)cn2)CC1`, the inhibition was below 50% in experiment [1]; below 50% in experiment [2]; below 50% in experiment [7]; 80% in experiment [3]; below 50% in experiment [4]; below 50% in experiment [5]. The inhibition in experiment [6] and in experiment [8] was below 50% each time.
As for `O=C(c1ccc(-c2cnc3c(c2)N(Cc2cc(Cl)ccc2C(F)(F)F)CCN3)cc1)N1CCC(N2CCCC2)CC1`, the inhibition in experiment [1] is below 50%; in experiment [2], below 50%; in experiment [3] it was 90.1%; in experiment [4], below 50%; in experiment [5], below 50%; in experiment [6], below 50%.
Regarding `CN1CCN(c2ccc(-c3cnc4c(c3)N(Cc3cc(Cl)ccc3C(F)(F)F)CCN4)cn2)CC1`, the inhibition in experiment [1] is below 50%; in experiment [2], below 50%; in experiment [7], below 50%; in experiment [3] it was 82%; in experiment [4], below 50%; in experiment [5] it was below 50%. Further, the inhibition in experiment [6] and in experiment [8] was below 50% in each case.
Turning to `CC(=O)N1CCN(c2cc(-c3cnc4c(c3)N(Cc3cc(Cl)ccc3C(F)(F)F)CCN4)ccn2)CC1`, the inhibition in experiment [1] was below 50%; in experiment [2], below 50%; in experiment [7], below 50%; in experiment [3], 81%; in experiment [4], below 50%; in experiment [5], below 50%. Moreover, the inhibition in experiment [6] and in experiment [8] was below 50% in each case.
`CN1CCN(c2ccc(-c3cnc4c(c3)N(Cc3cc(F)ccc3F)CCN4)cn2)CC1`: the inhibition in experiment [1] was below 50%; in experiment [2] it was below 50%; in experiment [7], below 50%; in experiment [3] it was 72.5%; in experiment [4] it was below 50%; in experiment [5], below 50%. For the same compound, the inhibition in experiment [6] and in experiment [8] was below 50% each time.
